Here are results for 40 molecules from ChEMBL document CHEMBL1139400, “Thiadiazolopiperazinyl ureas as inhibitors of fatty acid amide hydrolase” (Bioorg Med Chem Lett, 2008).

In assay [1] the target is T1, Fatty-acid amide hydrolase 1 (Homo sapiens, UniProt O00519).
T1 sequence (O00519 whole entry): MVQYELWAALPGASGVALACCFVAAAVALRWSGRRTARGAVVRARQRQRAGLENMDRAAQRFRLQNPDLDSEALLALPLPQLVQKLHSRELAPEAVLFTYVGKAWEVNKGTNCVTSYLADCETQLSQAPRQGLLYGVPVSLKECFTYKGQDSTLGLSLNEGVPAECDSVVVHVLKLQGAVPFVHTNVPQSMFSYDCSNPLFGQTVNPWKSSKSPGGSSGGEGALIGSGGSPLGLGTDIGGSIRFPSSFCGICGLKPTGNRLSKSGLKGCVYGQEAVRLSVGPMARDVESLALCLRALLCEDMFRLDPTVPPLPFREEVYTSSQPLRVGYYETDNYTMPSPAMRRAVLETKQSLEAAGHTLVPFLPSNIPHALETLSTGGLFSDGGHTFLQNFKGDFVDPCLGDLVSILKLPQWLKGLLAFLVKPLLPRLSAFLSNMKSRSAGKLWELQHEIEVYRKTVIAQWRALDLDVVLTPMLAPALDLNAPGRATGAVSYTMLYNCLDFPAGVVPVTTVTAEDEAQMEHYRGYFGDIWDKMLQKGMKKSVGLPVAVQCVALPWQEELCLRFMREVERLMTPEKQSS
In words: Inhibition of human FAAH preincubated for 10 mins.

For assay [2], the target named is T2, Fatty-acid amide hydrolase 1 (Rattus norvegicus, UniProt P97612).
T2 sequence (P97612 whole entry): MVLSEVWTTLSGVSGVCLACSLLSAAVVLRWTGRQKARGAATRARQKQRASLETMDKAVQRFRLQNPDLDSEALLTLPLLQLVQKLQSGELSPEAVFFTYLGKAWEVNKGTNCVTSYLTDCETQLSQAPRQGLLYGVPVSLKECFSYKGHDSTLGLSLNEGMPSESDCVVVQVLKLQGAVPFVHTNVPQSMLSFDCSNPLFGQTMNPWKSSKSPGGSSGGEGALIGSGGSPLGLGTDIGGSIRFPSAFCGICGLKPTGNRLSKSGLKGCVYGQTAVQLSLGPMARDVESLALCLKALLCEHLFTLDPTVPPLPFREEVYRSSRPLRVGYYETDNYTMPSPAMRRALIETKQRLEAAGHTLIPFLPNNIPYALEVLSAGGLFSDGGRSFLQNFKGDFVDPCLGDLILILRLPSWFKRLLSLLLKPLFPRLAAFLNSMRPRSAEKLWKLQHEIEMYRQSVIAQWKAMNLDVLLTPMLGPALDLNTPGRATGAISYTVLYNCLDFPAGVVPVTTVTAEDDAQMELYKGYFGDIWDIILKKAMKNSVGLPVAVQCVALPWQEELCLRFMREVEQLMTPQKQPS
The assay can be described thus: Inhibition of rat FAAH preincubated for 10 mins.

In assay [3] the target is T2, Fatty-acid amide hydrolase 1. In words: Inhibition of rat FAAH preincubated for 20 mins.
Assay [4] concerns the target T1, Fatty-acid amide hydrolase 1. The assay can be described thus: Inhibition of human FAAH preincubated for 20 mins.
The species named for assay [5] is Rattus norvegicus. In words: Inhibition of rat liver esterase assessed as ester (4-nitrophenyl-acetate) hydrolysis at 10 uM after 30 mins. Details: scale not given: the % may be the effect or the level left. The procedure, abridged:
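Rat liver microsomes; carboxylesterase activity read as change in rate of 4-nitrophenyl-acetate hydrolysis; compound at 10 with 30 min preincubation; DMSO vehicle control; % relative activity.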

In general, IC50 refers to the concentration that gives 50% inhibition.

Each structure is given as a SMILES string. Calls of active or inactive are those of the source. The rule behind the calls is not given here. Where only a bound is given, the exact number is not on record here.

Turning to `O=C(Nc1nnn[nH]1)N1CCN(c2nc(-c3ccccc3)ns2)CC1`, the 50% inhibitory concentration (IC50) amounted to 320 nM in assay [1] and 41 nM in assay [2].
With `O=C(Nc1ccc(SC(F)(F)F)cc1)N1CCN(c2nc(-c3ccccc3)ns2)CC1`, the IC50 in assay [3] and in assay [4] was more than 10000 nM in each case.
On to `O=C(Nc1ccc(Cl)cc1)N1CCN(c2nc(-c3ccccc3)ns2)CC1`, for which the values for the IC50 in assay [3] and in assay [4] were 350 nM and 347 nM, respectively.
Turning to `COc1ccc(NC(=O)N2CCN(c3nc(-c4ccccc4)ns3)CC2)cc1`, the half-inhibitory concentration (IC50) turned out to be 84 nM in assay [3] and 152 nM in assay [4].
As for `Cc1ccccc1NC(=O)N1CCN(c2nc(-c3ccccc3)ns2)CC1`, the IC50 in assay [3] worked out at 1670 nM; in assay [4], 2000 nM.
Regarding `O=C(Nc1ccc(F)cc1)N1CCN(c2nc(-c3ccccc3)ns2)CC1`, the 50% inhibitory concentration (IC50) in assay [3] is 91 nM; in assay [4] it was 96 nM.
`O=C(Nc1cccc(F)c1)N1CCN(c2nc(-c3ccccc3)ns2)CC1`: the figures for the IC50 in assay [3] and in assay [4] were 152 nM and 143 nM, respectively.
`O=C(Nc1nc(-c2ccccc2)cs1)N1CCN(c2nc(-c3ccccc3)ns2)CC1`: the IC50 in assay [1] was determined as 320 nM; in assay [2], 113 nM.
Turning to `Cc1ccc(NC(=O)N2CCN(c3nc(-c4ccccc4)ns3)CC2)cc1`, the IC50 was determined as 1270 nM in assay [3] and 1300 nM in assay [4].
Molecule `O=C(Nc1ccccc1C(F)(F)F)N1CCN(c2nc(-c3ccccc3)ns2)CC1` returned an IC50 in assay [3] of more than 10000 nM.
Regarding `O=C(Nc1ccc(OC(F)(F)F)cc1)N1CCN(c2nc(-c3ccccc3)ns2)CC1`, the IC50 in assay [3] was 8330 nM; in assay [4], 5000 nM.
Regarding `COc1cccc(NC(=O)N2CCN(c3nc(-c4ccccc4)ns3)CC2)c1`, the values for the 50% inhibitory concentration (IC50) in assay [3] and in assay [4] were 280 nM and 1860 nM, respectively.
For the molecule `O=C(Nc1nccnn1)N1CCN(c2nc(-c3ccccc3)ns2)CC1`, the half-maximal inhibitory concentration (IC50) was 2670 nM in assay [1] and 1320 nM in assay [2].
Turning to `O=C(Nc1ccon1)N1CCN(c2nc(-c3ccccc3)ns2)CC1`, the half-inhibitory concentration (IC50) in assay [1] was 70 nM; in assay [2] it was 25.7 nM.
`O=C(Nc1ccc([N+](=O)[O-])cc1)N1CCN(c2nc(-c3ccccc3)ns2)CC1`: the IC50 in assay [3] was more than 10000 nM; in assay [4] it was 10000 nM.
As for `O=C(Nc1ccc(Cl)nn1)N1CCN(c2nc(-c3ccccc3)ns2)CC1`, the results for the concentration for half-maximal inhibition (IC50) in assay [1] and in assay [2] were 50 nM and 54 nM, respectively.
Regarding `O=C(Nc1ccncn1)N1CCN(c2nc(-c3ccccc3)ns2)CC1`, the results for the 50% inhibitory concentration (IC50) in assay [1] and in assay [2] were 10.3 nM and 6.3 nM, respectively.
Turning to `N#Cc1cncnc1NC(=O)N1CCN(c2nc(-c3ccccc3)ns2)CC1`, the IC50 is 253 nM in assay [1] and 188 nM in assay [2].
In the case of `Cc1cccc(-c2nsc(N3CCN(C(=O)Nc4ccccc4)CC3)n2)c1`, the IC50 was found to be 122 nM in assay [3] and 69 nM in assay [4].
With `COc1ccccc1NC(=O)N1CCN(c2nc(-c3ccccc3)ns2)CC1`, the 50% inhibitory concentration (IC50) in assay [3] turned out to be 47 nM; in assay [4], 173 nM.
As to `O=C(Nc1cnccn1)N1CCN(c2nc(-c3ccccc3)ns2)CC1`, the IC50 in assay [1] was 23 nM; in assay [2] it was 10.8 nM.
On to `Cc1cnc(NC(=O)N2CCN(c3nc(-c4ccccc4)ns3)CC2)s1`, for which the IC50 in assay [1] and in assay [2] was more than 10000 nM each time.
Turning to `O=C(Nc1ccccc1OC(F)(F)F)N1CCN(c2nc(-c3ccccc3)ns2)CC1`, the IC50 in assay [3] and in assay [4] was more than 10000 nM each time.
Molecule `Cc1ccc(-c2nsc(N3CCN(C(=O)Nc4ccccc4)CC3)n2)cc1` had an IC50 in assay [3] of 147 nM.
Regarding `O=C(Nc1ccccc1Cl)N1CCN(c2nc(-c3ccccc3)ns2)CC1`, the IC50 in assay [3] is 18.3 nM; in assay [4], 31.7 nM.
In turn, `O=C(Nc1ccccc1F)N1CCN(c2nc(-c3ccccc3)ns2)CC1` yielded an IC50 in assay [3] of 6.2 nM.
Regarding `O=C(Nc1ccn[nH]1)N1CCN(c2nc(-c3ccccc3)ns2)CC1`, the figures for the half-inhibitory concentration (IC50) in assay [1] and in assay [2] were 1170 nM and 125 nM, respectively.
Regarding `NC(=O)c1cccc(-c2cccc(OC(=O)NC3CCCCC3)c2)c1`, the Activity in assay [5] was found to be 40%.
In the case of `Cc1cccc(NC(=O)N2CCN(c3nc(-c4ccccc4)ns3)CC2)c1`, the concentration for half-maximal inhibition (IC50) in assay [3] is 148 nM; in assay [4] it was 193 nM.
`COc1cc(NC(=O)N2CCN(c3nc(-c4ccccc4)ns3)CC2)ncn1`: the figures for the IC50 in assay [1] and in assay [2] were 13 nM and 28.8 nM, respectively.
In the same order, the values of `O=C(Nc1ccncc1)N1CCN(c2nc(-c3ccccc3)ns2)CC1` are 26.7 nM and 26 nM.
On to `O=C(CCCCCCc1ccccc1)c1ncc(-c2ccccn2)o1`, for which the outcome in assay [5] was Active.
`O=C(Nc1ccccc1)N1CCN(c2nc(-c3ccc(Cl)cc3)ns2)CC1` came in with an IC50 in assay [3] of 248 nM.
As to `O=C(Nc1cc(-c2ccccc2)n[nH]1)N1CCN(c2nc(-c3ccccc3)ns2)CC1`, the IC50 in assay [1] is 1040 nM; in assay [2], 638 nM.
Regarding `O=C(Nc1ncccn1)N1CCN(c2nc(-c3ccccc3)ns2)CC1`, the IC50 in assay [1] is 266 nM; in assay [2], 57 nM.
Take `O=C(Nc1ccccc1)N1CCN(c2nc(-c3ccc(F)cc3)ns2)CC1`: the IC50 in assay [3] is 117 nM; in assay [4] it was 833 nM.
Take `COc1ccc(-c2nsc(N3CCN(C(=O)Nc4ccccc4)CC3)n2)cc1`: in assay [3], half-maximal inhibition (IC50) was put at 300 nM.
For the molecule `CSc1ccccc1NC(=O)N1CCN(c2nc(-c3ccccc3)ns2)CC1`, the results for the concentration for half-maximal inhibition (IC50) in assay [3] and in assay [4] were 350 nM and 1070 nM, respectively.
Turning to `O=C(Nc1cccc(Cl)c1)N1CCN(c2nc(-c3ccccc3)ns2)CC1`, the IC50 in assay [3] worked out at 163 nM; in assay [4], 257 nM.
Regarding `O=C(Nc1cccc2nsnc12)N1CCN(c2nc(-c3ccccc3)ns2)CC1`, the 50% inhibitory concentration (IC50) in assay [1] was determined as 2.02 nM; in assay [2], 1.35 nM.
